Data on 57 sequences can be found in the array DNA melting data of Ke et al. (doi:10.1101/2024.01.08.574731).

Data set [1] can be described thus: melting temperature; fluorescence melt of hairpins on a sequencing array, two-state fit, raised by 9.35 °C to match UV melts. The following applies: sodium 0.088 M. Put shortly:
(§1)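 Melting temperature and folding enthalpy were derived from bootstrapped two-state fits. The fitted temperatures were raised by 9.35 °C to agree with UV melts, and four replicates were combined by inverse variance. The underlying data were Cy3 fluorescence images of library hairpins, with annealed Cy3 and quencher oligos, on a sequenced MiSeq flow cell in 50 mM Na-HEPES pH 8.0, 25 mM NaCl, taken in 2.5 °C steps up to 60 °C, normalised to pre-quench Cy3 and to control constructs.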

The nature of data set [2]: folding enthalpy; higher = less favourable; fluorescence melt of hairpins on a sequencing array, two-state fit. The settings on record: sodium 0.088 M. The procedure, abridged: as §1

For GATCGTCCGAACGATC ((((((....)))))), the Tm in data set [1] was 55.2 °C. Besides, in data set [2], the folding enthalpy is -39.2 kcal/mol.
Regarding GATCGTCCTACGATC ((((((...)))))), the Tm in data set [1] was found to be 56.5 °C. Besides, the folding enthalpy in data set [2] was -38.6 kcal/mol.
GATCGTCCTCACGATC ((((((....)))))): in data set [1], the Tm was found to be 53.5 °C. Further, in data set [2], the folding enthalpy was -42.9 kcal/mol.
Consider GATCGTCGCCACGATC ((((((....)))))), for which the Tm in data set [1] was 53.8 °C. Further, in data set [2], the folding enthalpy was -42.1 kcal/mol.
On to GATCGTCGGCACGATC ((((((....)))))), for which the Tm in data set [1] was 53 °C. In addition, the folding enthalpy in data set [2] was -21.4 kcal/mol.
As for GATCGTCTATACGATC ((((((....)))))), the Tm in data set [1] was determined as 54.8 °C. Further, in data set [2], the folding enthalpy is -38.9 kcal/mol.
As for GATCGTCTCAACGATC ((((((....)))))), the Tm in data set [1] was determined as 57.6 °C. Also, the folding enthalpy in data set [2] is -41.6 kcal/mol.
Turning to GATCGTCTCCACGATC ((((((....)))))), the Tm in data set [1] turned out to be 53.7 °C. In addition, the folding enthalpy in data set [2] was -38.1 kcal/mol.
GATCGTCTCGACGATC ((((((....)))))): the Tm in data set [1] turned out to be 65.3 °C. Moreover, the folding enthalpy in data set [2] was -40.9 kcal/mol.
Take GATCGTCTGCACGATC ((((((....)))))): the Tm in data set [1] stood at 55.3 °C. Also, in data set [2], the folding enthalpy is -38.3 kcal/mol.
Consider GATCGTCTTAACGATC ((((((....)))))), for which, in data set [1], the Tm was determined as 58.5 °C. For the same sequence, in data set [2], the folding enthalpy is -41.3 kcal/mol.
Consider GATCGTCTTCACGATC ((((((....)))))), for which, in data set [1], the Tm turned out to be 53.4 °C. Also, the folding enthalpy in data set [2] is -45.7 kcal/mol.
Regarding GATCGTGATAACGATC ((((((....)))))), the Tm in data set [1] stood at 63.6 °C. The folding enthalpy in data set [2] was -40.2 kcal/mol.
In the case of GATCGTGCAAACGATC ((((((....)))))), in data set [1], the Tm was determined as 66.9 °C. Further, the folding enthalpy in data set [2] was -33 kcal/mol.
Regarding GATCGTGCACACGATC ((((((....)))))), the Tm in data set [1] turned out to be 64.7 °C. Also, the folding enthalpy in data set [2] was -41.3 kcal/mol.
Taken in the same sequence, the figures for GATCGTGCCCACGATC ((((((....)))))) were 59.7 °C and -39.8 kcal/mol.
For the sequence GATCGTGCTCACGATC ((((((....)))))), the Tm in data set [1] amounted to 58.9 °C. In data set [2], the folding enthalpy is -48.2 kcal/mol.
With GATCGTGCTGACGATC ((((((....)))))), the Tm in data set [1] stood at 55.8 °C. For the same sequence, the folding enthalpy in data set [2] was -36.4 kcal/mol.
As for GATCGTGGAAACACGATC (((((((....))))))), the Tm in data set [1] amounted to 66.3 °C. The folding enthalpy in data set [2] was -41.2 kcal/mol.
Take GATCGTGGAAACATGGTC ((.(.((....)).).)): the Tm in data set [1] was 32.7 °C. The folding enthalpy in data set [2] is -20.4 kcal/mol.
GATCGTGGAACGATC ((((((...)))))): the Tm in data set [1] was 66.8 °C. In addition, the folding enthalpy in data set [2] is -35.7 kcal/mol.
Regarding GATCGTGGAGACGATC ((((((....)))))), the Tm in data set [1] came out at 57.8 °C. The folding enthalpy in data set [2] is -42.4 kcal/mol.
In the case of GATCGTGGCACGATC ((((((...)))))), the Tm in data set [1] came out at 59.8 °C. Moreover, in data set [2], the folding enthalpy was -45.8 kcal/mol.
For GATCGTGGGAACGATC ((((((....)))))) the same measures were 61 °C and -38.5 kcal/mol.
Consider GATCGTGGGGACGATC ((((((....)))))), for which the Tm in data set [1] worked out at 54.3 °C. Also, the folding enthalpy in data set [2] was -36.2 kcal/mol.
On to GATCGTGTCACGATC ((((((...)))))), for which, in data set [1], the Tm came out at 59.3 °C. Besides, the folding enthalpy in data set [2] was -38.2 kcal/mol.
Take GATCGTGTCGACGATC ((((((....)))))): the Tm in data set [1] amounted to 60.3 °C. The folding enthalpy in data set [2] was -33.9 kcal/mol.
Take GATCGTGTTAACGATC ((((((....)))))): the Tm in data set [1] was determined as 66.9 °C. For the same sequence, the folding enthalpy in data set [2] is -36 kcal/mol.
As to GATCGTGTTCACGATC ((((((....)))))), the Tm in data set [1] worked out at 58.8 °C. Also, the folding enthalpy in data set [2] is -44.2 kcal/mol.
For GATCGTTACCACGATC ((((((....)))))), in data set [1], the Tm worked out at 54.3 °C. The folding enthalpy in data set [2] was -45.6 kcal/mol.
GATCGTTAGACGATC ((((((...)))))): in data set [1], the Tm was 52.9 °C. For the same sequence, the folding enthalpy in data set [2] is -34.8 kcal/mol.
GATCGTTATACGATC ((((((...)))))): in data set [1], the Tm amounted to 57.9 °C. For the same sequence, the folding enthalpy in data set [2] is -36.4 kcal/mol.
As for GATCGTTCCACGATC ((((((...)))))), the Tm in data set [1] amounted to 59.6 °C. The folding enthalpy in data set [2] was -40.1 kcal/mol.
Consider GATCGTTCCTACGATC ((((((....)))))), for which, in data set [1], the Tm was 56.7 °C. Also, in data set [2], the folding enthalpy was -41.9 kcal/mol.
Take GATCGTTCTCACGATC ((((((....)))))): the Tm in data set [1] was found to be 54.8 °C. In addition, the folding enthalpy in data set [2] was -40.8 kcal/mol.
Taken in the same sequence, the figures for GATCGTTGATACGATC ((((((....)))))) were 54.3 °C and -35.3 kcal/mol.
GATCGTTGCTACGATC ((((((....)))))): the Tm in data set [1] was determined as 56.3 °C. Besides, in data set [2], the folding enthalpy was -35.9 kcal/mol.
Turning to GATCGTTGTTACGATC ((((((....)))))), the Tm in data set [1] was 57.4 °C. Moreover, in data set [2], the folding enthalpy is -37.7 kcal/mol.
Taken in the same sequence, the figures for GATCGTTTCAACGATC ((((((....)))))) were 59.7 °C and -42 kcal/mol.
As to GATCGTTTCGACGATC ((((((....)))))), in data set [1], the Tm was 57.7 °C. For the same sequence, the folding enthalpy in data set [2] was -43.1 kcal/mol.
Regarding GATCGTTTCTACGATC ((((((....)))))), the Tm in data set [1] worked out at 55.8 °C. The folding enthalpy in data set [2] is -43 kcal/mol.
In the case of GATCGTTTGCACGATC ((((((....)))))), the Tm in data set [1] turned out to be 54.7 °C. The folding enthalpy in data set [2] is -27 kcal/mol.
For the sequence GATCGTTTTGACGATC ((((((....)))))), the Tm in data set [1] amounted to 57.2 °C. For the same sequence, in data set [2], the folding enthalpy was -40.3 kcal/mol.
In the case of GATCTAAAAGTAGATC ((((((....)))))), in data set [1], the Tm amounted to 29.6 °C. In addition, the folding enthalpy in data set [2] was -17.5 kcal/mol.
As for GATCTAAACCTAGATC ((((((....)))))), the Tm in data set [1] was determined as 39.3 °C. The folding enthalpy in data set [2] was -33.8 kcal/mol.
Consider GATCTAAACTAGATC ((((((...)))))), for which, in data set [1], the Tm worked out at 36.1 °C. In data set [2], the folding enthalpy is -23.9 kcal/mol.
For GATCTAACAATAGATC ((((((....)))))), in data set [1], the Tm worked out at 33.9 °C. In addition, the folding enthalpy in data set [2] is -17.6 kcal/mol.
Consider GATCTAACATTAGATC ((((((....)))))), for which the Tm in data set [1] came out at 39.6 °C. For the same sequence, the folding enthalpy in data set [2] is -22.6 kcal/mol.
In the case of GATCTAACCATAGATC ((((((....)))))), in data set [1], the Tm came to 38.2 °C. Moreover, the folding enthalpy in data set [2] was -31.7 kcal/mol.
In the case of GATCTAACCCTAGATC ((((((....)))))), the Tm in data set [1] was found to be 37.5 °C. Further, in data set [2], the folding enthalpy is -31.1 kcal/mol.
Regarding GATCTAACGTAGATC ((((((...)))))), the Tm in data set [1] stood at 36.1 °C. In addition, the folding enthalpy in data set [2] was -24.5 kcal/mol.
On to GATCTAAGACTAGATC ((((((....)))))), for which, in data set [1], the Tm was determined as 34.3 °C. Also, the folding enthalpy in data set [2] was -19.9 kcal/mol.
Turning to GATCTAAGATTAGATC ((((((....)))))), the Tm in data set [1] was determined as 37.5 °C. In data set [2], the folding enthalpy is -32.1 kcal/mol.
In the case of GATCTAAGTATAGATC ((((((....)))))), the Tm in data set [1] was 37.9 °C. Moreover, the folding enthalpy in data set [2] is -27.7 kcal/mol.
Taken in the same sequence, the figures for GATCTAATCCTAGATC ((((((....)))))) were 38.3 °C and -25.6 kcal/mol.
Regarding GATCTAATGTTAGATC ((((((....)))))), the Tm in data set [1] was 40.2 °C. The folding enthalpy in data set [2] was -34.3 kcal/mol.
Turning to GATCTACAATTAGATC ((((((....)))))), the Tm in data set [1] came out at 35.6 °C. For the same sequence, the folding enthalpy in data set [2] is -21.3 kcal/mol.
